Measurements taken from ChEMBL document CHEMBL4382255, “Design, synthesis and activity of Mnk1 and Mnk2 selective inhibitors containing thieno[2,3-d]pyrimidine scaffold” (Eur J Med Chem, 2019).
Blank lines part the entries; values can stand above or below the compound they belong to. Activity calls are given as the source filed them. Unless noted, the calls are words filed in the database; no cut-off is given here.

Tests used:
Mus musculus [1] = organism: Mus musculus; test: Inhibition of MNK in mouse 3T3L1 cells assessed as reduction of eIF4E phosphorylation at 3 uM after 2 hrs by Western blot analysis; assay type: cell-based
How it was run: (§1)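 Mouse 3T3-L1 pre-adipocytes (DMEM high glucose, 10% heat-inactivated FBS, 37 °C, 5% CO₂) treated 2 h with compounds at 3 μM or lower concentrations down to 0.1 μM final; DMSO vehicle 0.03-0.05% final. RIPA lysates cleared, equal protein resolved by SDS-PAGE, immunoblotted for P-eIF4E and total eIF4E, fluorescent secondary detection.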

3T3-L1 = test: Effect on total eIF4E protein level in mouse 3T3L1 cells at 3 uM after 2 hrs by Western blot analysis; assay type: ADME, cell-based; settings: 3t3-l1, 2 h; how it was run: as §1
Mus musculus [2] = organism: Mus musculus; test: Inhibition of MNK in mouse 3T3L1 cells assessed as reduction of eIF4E phosphorylation at 0.1 uM after 2 hrs by Western blot analysis; assay type: cell-based; how it was run: as §1
Mus musculus [3] = organism: Mus musculus; test: Inhibition of mTORC2 in mouse 3T3L1 cells assessed as reduction in PKB phosphorylation at Ser473 residue at 0.1 to 5 uM after 2 hrs by Western blot analysis; assay type: cell-based
How it was run: (§2)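 3T3-L1 cells treated 2 h with inhibitor at indicated concentrations (DMSO <0.05% v/v). RIPA lysates, equal protein by Bradford, SDS-PAGE and western blot with phospho-specific antibodies (ERK, RSK, PKB Ser473, 4E-BP1, rpS6); fluorescent secondary imaging. Quantified from three independent experiments, SEM error bars.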

Mus musculus [4] = organism: Mus musculus; test: Inhibition of mTORC1 in mouse 3T3L1 cells assessed as reduction in rpS6 phosphorylation at Ser240/244 residues at 0.1 to 5 uM after 2 hrs by Western blot analysis; assay type: cell-based; how it was run: as §2
Mus musculus [5] = organism: Mus musculus; test: Inhibition of mTORC1 in mouse 3T3L1 cells assessed as reduction in 4EBP1 at Ser65 residue phosphorylation at 0.1 to 5 uM after 2 hrs by Western blot analysis; assay type: cell-based; how it was run: as §2
[6] = target: Mitogen-activated protein kinase 1 and 3 (ERK2 and ERK1) (Mus musculus) (UniProt P63085+Q63844); test: Inhibition of ERK1/2 phosphorylation at Thr202/Tyr204 residues in mouse 3T3L1 cells at 0.1 to 5 uM after 2 hrs by Western blot analysis; assay type: cell-based; how it was run: as §2
Mus musculus [7] = organism: Mus musculus; test: Inhibition of ERK signalling in mouse 3T3L1 cells assessed as reduction in RSK phosphorylation at […] residue at 0.1 to 5 uM after 2 hrs by Western blot analysis; assay type: cell-based; how it was run: as §2
[8] = target: MAP kinase-interacting serine/threonine-protein kinase 1 (Mus musculus) (UniProt O08605); test: Inhibition of MNK1 in C57BL/6J mouse embryonic fibroblasts assessed as decrease in eIF4E phosphorylation at 5 uM after 2 hrs by Western blot analysis
How it was run: (§3)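 MEFs from E13.5 C57BL/6J embryos, wild-type, MNK1-KO or MNK2-KO (DMEM, 10% FBS), treated 2 h with inhibitor at indicated concentrations, including a lower-concentration series in MNK1-KO cells; CGP57380 at 50 μM as reference. Lysates analysed by SDS-PAGE/western blot for P-eIF4E; quantified from three independent experiments, SEM.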

[9] = target: MAP kinase-interacting serine/threonine-protein kinase 2 (Mus musculus) (UniProt Q8CDB0); test: Inhibition of MNK2 in C57BL/6J mouse embryonic fibroblasts assessed as decrease in eIF4E phosphorylation at 5 uM after 2 hrs by Western blot analysis; how it was run: as §3
[10] = target: MAP kinase-interacting serine/threonine-protein kinase 1 (Mus musculus) (UniProt O08605); test: Inhibition of MNK1 in C57BL/6J mouse embryonic fibroblasts assessed as decrease in eIF4E phosphorylation at 0.1 to 0.3 uM after 2 hrs by Western blot analysis relative to control; how it was run: as §3
[11] = target: MAP kinase-interacting serine/threonine-protein kinase 1 (Mus musculus) (UniProt O08605); test: Inhibition of MNK1 in MNK2-knockout C57BL/6J mouse embryonic fibroblasts assessed as decrease in eIF4E phosphorylation at 0.3 to 5 uM after 2 hrs by Western blot analysis; how it was run: as §3
[12] = target: MAP kinase-interacting serine/threonine-protein kinase 1 (Homo sapiens) (UniProt Q9BUB5); test: Inhibition of GST-fused MNK1a (unknown origin) expressed in HEK293 cells using eIF4E as substrate after 30 mins by Western blot analysis; assay type: cell-based
How it was run: (§4)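 GST-MNK1a or GST-MNK2a expressed in transfected HEK293 cells, purified by glutathione pull-down. Incubated in 25 mM Tris-HCl pH 7.5, 50 mM KCl, 2 mM MgCl₂ with 20 µM ATP and 65 ng E. coli-expressed eIF4E, 30 °C, 30 min, ± inhibitor. Stopped with sample buffer; immunoblotted for P-eIF4E Ser209, eIF4E and GST. Conditions pre-set within linear range.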

[13] = target: MAP kinase-interacting serine/threonine-protein kinase 2 (Homo sapiens) (UniProt Q9HBH9); test: Inhibition of GST-fused MNK2a (unknown origin) expressed in HEK293 cells using eIF4E as substrate after 30 mins by Western blot analysis; assay type: cell-based; how it was run: as §4
[14] = target: T1, MAP kinase-interacting serine/threonine-protein kinase 1/2 (Homo sapiens) (UniProt Q9HBH9+Q9BUB5); test: Inhibition of MNK in human MDA-MB-231 cells assessed as decrease in eIF4E phosphorylation at 1 uM after 2 hrs by Western blot analysis; assay type: cell-based
How it was run: (§5)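 MDA-MB-231 cells treated with inhibitor at indicated concentrations for 2 h, or at 3 μM for times up to 72 h (DMSO vehicle <0.05%). Cells lysed in RIPA buffer; supernatants analysed by SDS-PAGE and western blot for P-eIF4E and total eIF4E. CGP57380 at 30 μM as reference.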

MDA-MB-231 = test: Antimigratory activity against human MDA-MB-231 cells after 24 hrs by DAPI staining-based Transwell assay; assay type: functional, cell-based
How it was run: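 MDA-MB-231 cells pre-treated with inhibitor 60 min, then 3 x 10⁵ cells seeded into 8 μm-pore Transwell inserts pre-coated with 10 μg/ml collagen (collagen as attractant). After 24 h, migrated cells in bottom well stained with DAPI, imaged at ×10 and counted. Triplicate assays, mean ± SEM.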

[15] = target: MAP kinase-interacting serine/threonine-protein kinase 2 (Mus musculus) (UniProt Q8CDB0); test: Inhibition of MNK2 in MNK1-knockout C57BL/6J mouse embryonic fibroblasts assessed as decrease in eIF4E phosphorylation at 0.5 uM after 2 hrs by Western blot analysis; how it was run: as §3
[16] = target: MAP kinase-interacting serine/threonine-protein kinase 2 (Mus musculus) (UniProt Q8CDB0); test: Inhibition of MNK2 in MNK1-knockout C57BL/6J mouse embryonic fibroblasts assessed as decrease in eIF4E phosphorylation at 0.003 to 0.03 uM after 2 hrs by Western blot analysis; how it was run: as §3
[17] = target: T1, MAP kinase-interacting serine/threonine-protein kinase 1/2 (Homo sapiens); test: Inhibition of MNK in human MDA-MB-231 cells assessed as decrease in eIF4E phosphorylation at 3 uM up to 72 hrs by Western blot analysis; assay type: cell-based; how it was run: as §5

Sequence of MAP kinase-interacting serine/threonine-protein kinase 1 (Mus musculus) (O08605 whole entry, the tested form may be a part): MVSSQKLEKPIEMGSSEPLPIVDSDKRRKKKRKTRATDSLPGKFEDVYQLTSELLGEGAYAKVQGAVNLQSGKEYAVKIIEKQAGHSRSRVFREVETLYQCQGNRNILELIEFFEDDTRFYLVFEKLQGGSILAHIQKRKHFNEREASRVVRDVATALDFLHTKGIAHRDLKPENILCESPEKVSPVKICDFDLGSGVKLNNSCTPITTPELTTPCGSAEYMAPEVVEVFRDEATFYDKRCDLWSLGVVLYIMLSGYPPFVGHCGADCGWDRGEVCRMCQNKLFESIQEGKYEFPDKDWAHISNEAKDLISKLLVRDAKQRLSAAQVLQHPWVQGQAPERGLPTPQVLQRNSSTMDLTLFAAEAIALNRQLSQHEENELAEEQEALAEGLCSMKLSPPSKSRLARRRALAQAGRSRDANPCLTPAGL
Sequence of MAP kinase-interacting serine/threonine-protein kinase 2 (Mus musculus) (Q8CDB0 whole entry): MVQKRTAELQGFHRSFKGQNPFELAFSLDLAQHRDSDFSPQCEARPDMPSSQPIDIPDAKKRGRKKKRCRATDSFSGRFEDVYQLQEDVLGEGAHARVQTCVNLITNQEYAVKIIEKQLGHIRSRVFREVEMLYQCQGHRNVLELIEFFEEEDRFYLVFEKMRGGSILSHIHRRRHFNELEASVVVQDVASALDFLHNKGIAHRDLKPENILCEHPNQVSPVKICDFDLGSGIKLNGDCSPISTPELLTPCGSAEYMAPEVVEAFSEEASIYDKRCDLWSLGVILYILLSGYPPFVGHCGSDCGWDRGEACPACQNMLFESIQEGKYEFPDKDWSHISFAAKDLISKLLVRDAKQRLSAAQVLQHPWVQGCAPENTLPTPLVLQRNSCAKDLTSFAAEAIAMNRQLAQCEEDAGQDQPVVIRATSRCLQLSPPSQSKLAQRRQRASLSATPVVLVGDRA
Sequence of MAP kinase-interacting serine/threonine-protein kinase 1 (Homo sapiens) (Q9BUB5 whole entry, looked up, the tested form may be a part): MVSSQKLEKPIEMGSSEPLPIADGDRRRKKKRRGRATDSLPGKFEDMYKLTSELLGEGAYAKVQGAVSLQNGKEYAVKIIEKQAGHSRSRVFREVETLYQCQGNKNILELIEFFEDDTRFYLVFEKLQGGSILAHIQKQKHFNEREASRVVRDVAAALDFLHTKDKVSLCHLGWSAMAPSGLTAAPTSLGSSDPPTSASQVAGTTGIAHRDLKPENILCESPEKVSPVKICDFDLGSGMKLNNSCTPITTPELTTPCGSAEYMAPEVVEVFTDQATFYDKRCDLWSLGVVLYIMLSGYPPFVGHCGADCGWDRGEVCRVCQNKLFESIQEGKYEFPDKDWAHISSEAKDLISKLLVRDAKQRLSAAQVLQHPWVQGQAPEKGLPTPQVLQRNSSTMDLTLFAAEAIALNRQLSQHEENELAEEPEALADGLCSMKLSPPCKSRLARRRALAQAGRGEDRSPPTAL
Sequence of MAP kinase-interacting serine/threonine-protein kinase 2 (Homo sapiens) (Q9HBH9 whole entry, looked up, the tested form may be a part): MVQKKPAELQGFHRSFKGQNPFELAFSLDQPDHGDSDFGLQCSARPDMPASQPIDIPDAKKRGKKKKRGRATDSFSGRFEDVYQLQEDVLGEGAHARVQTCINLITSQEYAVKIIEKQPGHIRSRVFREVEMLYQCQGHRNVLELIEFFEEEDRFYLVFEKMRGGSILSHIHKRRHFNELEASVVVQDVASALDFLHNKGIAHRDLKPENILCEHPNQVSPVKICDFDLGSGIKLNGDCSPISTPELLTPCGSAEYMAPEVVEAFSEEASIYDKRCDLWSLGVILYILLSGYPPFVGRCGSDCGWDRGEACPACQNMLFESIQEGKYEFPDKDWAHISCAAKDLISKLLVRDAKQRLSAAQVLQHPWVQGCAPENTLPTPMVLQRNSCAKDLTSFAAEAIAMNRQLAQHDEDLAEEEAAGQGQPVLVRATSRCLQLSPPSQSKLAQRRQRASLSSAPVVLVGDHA
Sequence of Mitogen-activated protein kinase 1 and 3 (ERK2 and ERK1) (Mus musculus) (P63085 whole entry, looked up): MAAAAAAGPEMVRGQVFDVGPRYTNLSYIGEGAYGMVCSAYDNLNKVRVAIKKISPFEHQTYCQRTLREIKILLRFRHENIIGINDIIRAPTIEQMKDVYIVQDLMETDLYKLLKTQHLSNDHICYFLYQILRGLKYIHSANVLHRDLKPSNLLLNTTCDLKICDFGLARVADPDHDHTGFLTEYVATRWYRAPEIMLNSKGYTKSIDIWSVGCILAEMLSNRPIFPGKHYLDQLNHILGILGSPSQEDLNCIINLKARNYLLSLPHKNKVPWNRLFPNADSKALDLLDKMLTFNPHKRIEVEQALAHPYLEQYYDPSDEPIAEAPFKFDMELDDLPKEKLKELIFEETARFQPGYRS
Sequence of Mitogen-activated protein kinase 1 and 3 (ERK2 and ERK1) (Mus musculus) (Q63844 whole entry, looked up): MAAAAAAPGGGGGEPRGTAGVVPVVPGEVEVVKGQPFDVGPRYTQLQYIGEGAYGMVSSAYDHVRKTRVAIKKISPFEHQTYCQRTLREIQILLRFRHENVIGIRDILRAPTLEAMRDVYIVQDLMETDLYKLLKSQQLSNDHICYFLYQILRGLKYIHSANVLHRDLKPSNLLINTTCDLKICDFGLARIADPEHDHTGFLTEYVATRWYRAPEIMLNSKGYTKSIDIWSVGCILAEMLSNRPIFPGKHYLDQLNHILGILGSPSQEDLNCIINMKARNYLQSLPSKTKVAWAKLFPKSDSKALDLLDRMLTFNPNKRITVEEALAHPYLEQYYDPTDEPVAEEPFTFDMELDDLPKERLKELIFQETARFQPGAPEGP

Compound: COc1cc(F)ccc1Nc1ncnc2sc(C(=O)N3CCN(C)CC3)c(C)c12
MNK inhibition (active/not active) (Mus musculus [1]): Active
Activity (3T3-L1): Non-Toxic

Compound: COc1cc(F)ccc1Nc1ncnc2sc(C(=O)NCCc3ccncc3)c(C)c12
MNK inhibition (active/not active) (Mus musculus [1]): Active
Activity (3T3-L1): Non-Toxic

Compound: COc1cc(F)ccc1Nc1ncnc2sc(C(=O)NCC(C)(C)CN(C)C)c(C)c12
Activity (3T3-L1): Non-Toxic

Compound: COc1cc(F)ccc1Nc1ncnc2sc(C(=O)N3CCOCC3)c(C)c12
MNK inhibition (active/not active) (Mus musculus [1]): Active
Activity (3T3-L1): Non-Toxic

Compound: COc1cc(F)ccc1Nc1ncnc2sc(C(=O)NCCc3c[nH]cn3)c(C)c12
MNK inhibition (active/not active) (Mus musculus [1]): Active
Activity (3T3-L1): Non-Toxic

Compound: COC(=O)c1sc2ncnc(Nc3ccc(F)cc3OC(C)C)c2c1C
MNK inhibition (active/not active) (Mus musculus [1]): inactive

Compound: COc1cc(F)ccc1Nc1ncnc2sc(C(=O)NCCCN(C)C)c(C)c12
MNK inhibition (active/not active) (Mus musculus [1]): inactive

Compound: Cc1c(C(=O)NC2CCCCC2)sc2ncnc(Nc3ccc(F)cc3OC(C)C)c12
MNK inhibition (active/not active) (Mus musculus [1]): Active
Activity (3T3-L1): Non-Toxic

Compound: Cc1c(C(=O)N2CCCC2)sc2ncnc(Nc3ccc(F)cc3OC(C)C)c12
MNK inhibition (active/not active) (Mus musculus [1]): Active
Activity (3T3-L1): Non-Toxic

Compound: COc1cc(F)ccc1Nc1ncnc2sc(C(=O)NCCCN3CCCC3)c(C)c12
MNK inhibition (active/not active) (Mus musculus [1]): Active
Activity (3T3-L1): Non-Toxic

Compound: Cc1c(C(=O)N2CCN(C)CC2)sc2ncnc(Nc3ccc(F)cc3OC(C)C)c12
MNK inhibition (active/not active) (Mus musculus [1]): Active
Activity (3T3-L1): Non-Toxic

Compound: Cc1c(C(=O)NCCCN2CCOCC2)sc2ncnc(Nc3ccc(F)cc3OC(C)C)c12
MNK inhibition (active/not active) (Mus musculus [1]): Active
inhibition of eIF4E phosphorylation (active/not active) (Mus musculus [2]): inactive
Activity (3T3-L1): Non-Toxic

Compound: Cc1c(C(=O)NCCc2c[nH]cn2)sc2ncnc(Nc3ccc(F)cc3OC(C)C)c12
MNK inhibition (active/not active) (Mus musculus [1]): Active
inhibition of eIF4E phosphorylation (active/not active) (Mus musculus [2]): inactive
Activity (3T3-L1): Non-Toxic

Compound: Cc1c(C(=O)OCCCO)sc2ncnc(Nc3ccc(F)cc3OC(C)C)c12
MNK inhibition (active/not active) (Mus musculus [1]): Active
Activity (3T3-L1): Non-Toxic

inhibition [6]: inactive
inhibition [8]: 100%
inhibition [9]: 100%
inhibition [10]: 50%
inhibition [11]: Active
inhibition [12]: Active
inhibition [13]: Active
inhibition [14]: 100%
inhibition [15]: Active
inhibition [16]: Active
inhibition [17]: Active
Compound: Cc1c(C(=O)NCCCN(C)C)sc2ncnc(Nc3ccc(F)cc3OC(C)CF)c12 (configuration not stated)
MNK inhibition (active/not active) (Mus musculus [1]): Active
inhibition of eIF4E phosphorylation (active/not active) (Mus musculus [2]): Active
inhibition (Mus musculus [3]): inactive
inhibition (Mus musculus [4]): inactive
inhibition (Mus musculus [5]): inactive
inhibition (Mus musculus [7]): inactive
inhibition (MDA-MB-231): Active
Activity (3T3-L1): Non-Toxic

Compound: Cc1c(C(=O)OCCO)sc2ncnc(Nc3ccc(F)cc3OC(C)C)c12
MNK inhibition (active/not active) (Mus musculus [1]): Active

Compound: Cc1c(C(=O)NCCCO)sc2ncnc(Nc3ccc(F)cc3OC(C)C)c12
MNK inhibition (active/not active) (Mus musculus [1]): Active

Compound: COc1cc(F)ccc1Nc1ncnc2sc(C(=O)NCCCN3CCOCC3)c(C)c12
MNK inhibition (active/not active) (Mus musculus [1]): Active
Activity (3T3-L1): Non-Toxic

Compound: COc1cc(F)ccc1Nc1ncnc2sc(C(=O)N3CCCCC3)c(C)c12
MNK inhibition (active/not active) (Mus musculus [1]): Active
Activity (3T3-L1): Non-Toxic

Compound: Cc1c(C(=O)N2CCOCC2)sc2ncnc(Nc3ccc(F)cc3OC(C)C)c12
MNK inhibition (active/not active) (Mus musculus [1]): Active
Activity (3T3-L1): Non-Toxic

Compound: Cc1c(C(=O)OCCc2ccccc2)sc2ncnc(Nc3ccc(F)cc3OC(C)C)c12
MNK inhibition (active/not active) (Mus musculus [1]): Active
Activity (3T3-L1): Non-Toxic

Compound: COc1cc(F)ccc1Nc1ncnc2sc(C(=O)N3CCCC3)c(C)c12
MNK inhibition (active/not active) (Mus musculus [1]): Active
Activity (3T3-L1): Non-Toxic

Compound: Cc1c(C(=O)NCCCN(C)C)sc2ncnc(Nc3ccc(F)cc3OC(C)C)c12
MNK inhibition (active/not active) (Mus musculus [1]): Active

Compound: Cc1c(C(=O)NCCc2ccncc2)sc2ncnc(Nc3ccc(F)cc3OC(C)C)c12
MNK inhibition (active/not active) (Mus musculus [1]): Active
inhibition of eIF4E phosphorylation (active/not active) (Mus musculus [2]): inactive
Activity (3T3-L1): Non-Toxic

Compound: COc1cc(F)ccc1Nc1ncnc2sc(C(=O)NC3CCCCC3)c(C)c12
MNK inhibition (active/not active) (Mus musculus [1]): Active
Activity (3T3-L1): Non-Toxic

Compound: COc1cc(F)ccc1Nc1ncnc2sc(C(=O)NCCCO)c(C)c12
MNK inhibition (active/not active) (Mus musculus [1]): Active
Activity (3T3-L1): Non-Toxic

Compound: Cc1c(C(=O)N2CCCCC2)sc2ncnc(Nc3ccc(F)cc3OC(C)C)c12
MNK inhibition (active/not active) (Mus musculus [1]): Active
Activity (3T3-L1): Non-Toxic

Compound: Cc1c(C(=O)NCC(C)(C)CN(C)C)sc2ncnc(Nc3ccc(F)cc3OC(C)C)c12
MNK inhibition (active/not active) (Mus musculus [1]): Active
inhibition of eIF4E phosphorylation (active/not active) (Mus musculus [2]): inactive
Activity (3T3-L1): Non-Toxic

Compound: COc1cc(F)ccc1Nc1ncnc2sc(C(=O)OCCO)c(C)c12
Activity (3T3-L1): Non-Toxic
